Converted amounts (≈) assume the structure as drawn.
How the values were obtained:
BXPC-3 = assay: Growth inhibition against human pancreas carcinoma cell line (BxPC-3); format: functional
SK-N-SH = assay: Growth inhibition against human neuroblastoma cell line (SK-N-SH); format: functional
SW-1736 = assay: Growth inhibition against human thyroid cell line( SW 1736); format: functional
NCI-H460 = assay: Growth inhibition against human lung-NSC NCI-H460 cell line; format: functional
P388 = assay: Effective dose against murine P388 leukemia cell line; format: functional; conditions: Mus musculus, read-out: ED50 (the source's name)
FaDu = assay: Growth inhibition against human pharynx FADU cell line; format: functional
DU-145 = assay: Growth inhibition against human prostate cell line (DU-145); format: functional
Tubulin beta-1 chain = Tubulin beta-1 chain (Homo sapiens, UniProt Q9H4B7); assay: Inhibition of tubulin polymerization upon incubation for 20 min at 30 degree C
Sequence of Tubulin beta-1 chain (Q9H4B7 whole entry): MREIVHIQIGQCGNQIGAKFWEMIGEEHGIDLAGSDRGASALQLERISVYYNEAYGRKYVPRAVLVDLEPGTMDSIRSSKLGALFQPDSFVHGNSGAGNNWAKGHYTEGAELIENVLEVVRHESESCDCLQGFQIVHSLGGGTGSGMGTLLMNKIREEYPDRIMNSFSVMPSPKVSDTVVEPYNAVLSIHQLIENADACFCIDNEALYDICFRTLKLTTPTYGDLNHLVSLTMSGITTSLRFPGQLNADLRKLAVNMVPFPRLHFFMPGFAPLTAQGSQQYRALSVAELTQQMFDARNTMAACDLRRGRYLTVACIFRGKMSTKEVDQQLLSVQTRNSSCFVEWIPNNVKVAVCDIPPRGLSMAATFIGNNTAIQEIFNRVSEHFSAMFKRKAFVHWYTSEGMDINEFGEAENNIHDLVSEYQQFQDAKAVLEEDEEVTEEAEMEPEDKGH
Method in brief: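 Purified tubulin at 10 µM (1.0 mg/mL) in 0.8 M monosodium glutamate, pH 6.6, with 4% (v/v) DMSO and varying compound concentrations. Preincubated 15 min at 37 °C, chilled on ice, then GTP (0.4 mM) added. Warmed from 0 °C to 30 °C, and assembly followed 20 min by turbidity at 350 nm. IC50 interpolated; at least two determinations; SD reported.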

Neisseria gonorrhoeae [1] = assay: Minimum inhibitory concentration against Neisseria gonorrhoeae was determined in the disk diffusion assay; value ranges from 50-100 ug/disk; format: functional
Neisseria gonorrhoeae [2] = assay: Minimum inhibitory concentration against Neisseria gonorrhoeae was determined in the disk diffusion assay; value ranges from 12.5-25 ug/disk; format: functional
Micrococcus luteus [3] = assay: Minimum inhibitory concentration against Micrococcus luteus was determined in the disk diffusion assay; format: functional
Enterococcus faecalis = assay: Minimum inhibitory concentration against Enterococcus faecalis was determined in the disk diffusion assay value ranges from 50-100 ug/disk; format: functional
Staphylococcus aureus [4] = assay: Minimum inhibitory concentration against Staphylococcus aureus was determined in the disk diffusion assay; value ranges from 25-50 ug/disk; format: functional
Micrococcus luteus [5] = assay: Minimum inhibitory concentration against Micrococcus luteus was determined in the disk diffusion assay; value ranges from 12.5-25 ug/disk; format: functional
Staphylococcus aureus [6] = assay: Minimum inhibitory concentration against Staphylococcus aureus was determined in the disk diffusion assay; value ranges from 50-100 ug/disk; format: functional

| GI50 (BXPC-3) | GI50 (SK-N-SH) | GI50 (SW-1736) | GI50 (NCI-H460) | EC50 (P388) | GI50 (DU-145) | IC50 (Tubulin beta-1 chain) | MIC (Neisseria gonorrhoeae [1]) | MIC (Neisseria gonorrhoeae [2]) | MIC (Micrococcus luteus [3]) | MIC (Enterococcus faecalis) | MIC (Staphylococcus aureus [4]) | MIC (Micrococcus luteus [5]) | MIC (Staphylococcus aureus [6]) | SMILES | GI50 (FaDu) |
| --- | --- | --- | --- | --- | --- | --- | --- | --- | --- | --- | --- | --- | --- | --- | --- |
| 0.045 µg/mL (≈ 0.125 µM) | 0.028 µg/mL (≈ 0.0777 µM) | 0.28 µg/mL (≈ 0.777 µM) | 0.14 µg/mL (≈ 0.388 µM) | 0.195 µg/mL (≈ 0.541 µM) | 0.32 µg/mL (≈ 0.888 µM) | 2.8 µM | 100 ug/disk |  |  |  |  |  |  | COc1ccc(/C=C\c2cc(OC)c(OC)c(OC)c2)cc1OCCO | 0.069 µg/mL (≈ 0.191 µM) |
| > 4 µg/mL | 0.19 µg/mL (≈ 0.628 µM) | 3.4 µg/mL (≈ 11.2 µM) | 0.74 µg/mL (≈ 2.45 µM) | 0.25 µg/mL (≈ 0.827 µM) | 0.17 µg/mL (≈ 0.562 µM) |  |  | 25 ug/disk |  |  |  |  |  | COc1ccc(/C=C\c2cc(OC)c(O)c(OC)c2)cc1O | 0.23 µg/mL (≈ 0.761 µM) |
| > 10 µg/mL | 1.5 µg/mL | 1.1 µg/mL | 3.3 µg/mL | 0.255 µg/mL | 3.4 µg/mL | > 40 µM | 100 ug/disk |  | <6.25 ug/disk | 100 ug/disk | 50 ug/disk |  |  | CCN(CC)CCOc1cc(/C=C\c2cc(OC)c(OC)c(OC)c2)ccc1OC.Cl | 1.1 µg/mL |
| > 10 µg/mL | 0.21 µg/mL | 0.64 µg/mL | 0.34 µg/mL | 0.523 µg/mL | 0.38 µg/mL | > 40 µM |  |  |  |  |  |  |  | COc1ccc(/C=C\c2cc(OC)c(OC)c(OC)c2)cc1OCCN(C)C.Cl | 0.47 µg/mL |
| > 10 µg/mL | 2.8 µg/mL | > 10 µg/mL | 3.4 µg/mL | 1.6 µg/mL | 4.1 µg/mL | > 40 µM |  |  |  |  |  |  |  | COc1ccc(/C=C\c2cc(OC)c(OC)c(OC)c2)cc1OCCN1CCN(C)CC1.Cl.Cl | 2.9 µg/mL |
| 2.3 µg/mL | 0.0064 µg/mL | 4.9 µg/mL | 0.0033 µg/mL | 0.0232 µg/mL | 0.56 µg/mL | 20 µM |  |  |  |  |  |  |  | COc1ccc(/C=C\c2cc(OC)c(OC)c(OC)c2)cc1OCCn1cccc1.Cl | 0.003 µg/mL |
| 2.9 µg/mL | 0.22 µg/mL | 0.97 µg/mL | 0.41 µg/mL | 0.634 µg/mL | 0.4 µg/mL | > 40 µM | 100 ug/disk |  |  |  |  |  |  | COc1ccc(/C=C\c2cc(OC)c(OC)c(OC)c2)cc1OCCN1CCOCC1.Cl | 0.53 µg/mL |
| > 10 µg/mL | 1.6 µg/mL | 5.1 µg/mL | 3.3 µg/mL | 0.348 µg/mL | 3.4 µg/mL | > 40 µM |  |  |  |  |  |  |  | COc1ccc(/C=C\c2cc(OC)c(OC)c(OC)c2)cc1OCCN1CCCCC1.Cl | 4.2 µg/mL |
| 0.82 µg/mL | 0.31 µg/mL | 1.5 µg/mL | 0.56 µg/mL | 19 µg/mL | 1.5 µg/mL | 7.6 µM | 100 ug/disk |  |  |  |  | 25 ug/disk |  | COc1ccc(/C=C\c2cc(OC)c(OC)c(OC)c2)cc1OCCn1ccnc1.Cl | 0.67 µg/mL |
| 2 µg/mL | 0.22 µg/mL | 0.6 µg/mL | 0.34 µg/mL | 0.421 µg/mL | 0.35 µg/mL | > 40 µM |  |  |  |  |  | 25 ug/disk | 100 ug/disk | COc1ccc(/C=C\c2cc(OC)c(OC)c(OC)c2)cc1OCCN1CCCC1.Cl | 0.49 µg/mL |
| > 0.1 µg/mL | 0.00026 µg/mL (≈ 0.000822 µM) | 0.00026 µg/mL (≈ 0.000822 µM) | 0.00056 µg/mL (≈ 0.00177 µM) | 0.0026 µg/mL (≈ 0.00822 µM) | 0.00076 µg/mL (≈ 0.0024 µM) |  |  |  |  |  |  |  |  | COc1ccc(/C=C\c2cc(OC)c(OC)c(OC)c2)cc1O [COMBRETASTATIN A4] | 0.00065 µg/mL (≈ 0.00205 µM) |

| SMILES | GI50 (BXPC-3) | GI50 (SK-N-SH) | GI50 (SW-1736) | GI50 (NCI-H460) | EC50 (P388) | GI50 (DU-145) | IC50 (Tubulin beta-1 chain) | MIC (Neisseria gonorrhoeae [1]) | MIC (Neisseria gonorrhoeae [2]) | MIC (Micrococcus luteus [3]) | MIC (Enterococcus faecalis) | MIC (Staphylococcus aureus [4]) | MIC (Micrococcus luteus [5]) | MIC (Staphylococcus aureus [6]) | GI50 (FaDu) |
| --- | --- | --- | --- | --- | --- | --- | --- | --- | --- | --- | --- | --- | --- | --- | --- |
| COc1ccc(/C=C\c2cc(OC)c(OC)c(OC)c2)cc1N | 0.00043 µg/mL (≈ 0.00136 µM) | 0.00023 µg/mL (≈ 0.000729 µM) | 0.0008 µg/mL (≈ 0.00254 µM) | 0.00033 µg/mL (≈ 0.00105 µM) | > 0.01 µg/mL | 0.00033 µg/mL (≈ 0.00105 µM) |  |  |  |  |  |  |  |  | 0.00053 µg/mL (≈ 0.00168 µM) |
| COc1ccc(/C=C\c2cc(OC)c(OC)c(OC)c2)cc1OP(=O)([O-])[O-].[Na+].[Na+] [FOSBRETABULIN DISODIUM] | 0.23 µg/mL | 0.00025 µg/mL | 0.00061 µg/mL | 0.00035 µg/mL | 0.0029 µg/mL | 0.00072 µg/mL |  |  |  |  |  |  |  |  | 0.00045 µg/mL |

— ChEMBL document CHEMBL1139543, “Antineoplastic agents. 445. Synthesis and evaluation of structural modifications of (Z)- and (E)-combretastatin A-41” (J Med Chem, 2005)
